The results in this text go back to ChEMBL document CHEMBL3351951, “2-Octadecynoic acid as a dual life stage inhibitor of Plasmodium infections and plasmodial FAS-II enzymes” (Bioorg Med Chem Lett, 2014).

Values after ≈ are worked out from the molar mass of the structure shown. Active and inactive are the calls of the source. The rule behind the calls is not given here.

Data set [1] in a line: Inhibition of Plasmodium falciparum FabZ. In short, it runs like this:
(§1)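 Recombinant P. falciparum FAS-II enzymes (FabI, FabZ, FabG) were assayed for inhibition. IC50 values (μg/ml) are the average of at least two independent assays run in duplicate.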

The nature of data set [2]: Inhibition of Plasmodium falciparum FabG. In outline:
as §1

Data set [3] in a line: Cytotoxicity against human HuH7 cells assessed as cell viability by Alamar Blue assay. The format is cell-based. The settings on record: huh-7. In outline:
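Host-cell viability was measured in the same P. berghei-infected Huh7 wells. Cells were treated from 2 hpi, and Alamar Blue fluorescence was read at the time of infection analysis (48 hpi). Cell confluency is reported in arbitrary units.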

Data set [4] concerns Plasmodium berghei. The data set is described as follows: Antimalarial activity against liver stage of GFP-expressing Plasmodium berghei infected in human Huh7 cells assessed as reduction in parasite load treated after 2 hrs of infection for 46 hrs by confocal microscopy. The format is functional, organism-based. The settings on record: Huh-7. In short, it runs like this:
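Huh7 hepatoma cells infected with GFP-expressing P. berghei sporozoites. Treated at 2 hpi for 46 h at single fixed concentrations; vehicle DMSO 0.4%. Cells fixed in 4% PFA. Exo-erythrocytic forms immunolabelled with anti-PbHsp70 and an Alexa-488 secondary antibody; nuclei stained with Hoechst. Imaged by confocal microscopy.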

The subject of data set [5] is Plasmodium berghei. The data set is described as follows: Antimalarial activity against liver stage of Plasmodium berghei infected in human Huh7 cells assessed as reduction in parasite load treated after 2 hrs of infection for 46 hrs by luciferase assay. The format is functional, organism-based. The settings on record: Huh-7, Liver. In outline:
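Huh7 hepatoma cells infected with luciferase-expressing P. berghei sporozoites. Parasite load measured by luciferase signal at 44 hpi (48 hpi in the figure legend) and expressed as percent of control. IC50 is the average of at least two independent assays run in duplicate.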

A short description of data set [6]: Inhibition of Plasmodium falciparum FabI. In short, it runs like this: as §1
Data set [7] deals with Plasmodium falciparum. The data set is described as follows: Antimalarial activity against blood stage of multidrug-resistant Plasmodium falciparum K1 after 72 hrs by [3H]hypoxanthine incorporation assay. The class given is functional, organism-based. In outline:
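Blood-stage P. falciparum K1 growth is measured by 3H-hypoxanthine incorporation. IC50 is given in μg/ml as the mean of at least two independent assays, each run in duplicate.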

The species entered for data set [8] is Danio rerio. The experiment in a line: Hepatotoxicity in zebrafish larvae during 3 to 6 days of post-fertilization. The settings on record: in vivo. The format is organism-based. In short, it runs like this:
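Larvae with DsRed-fluorescent livers are exposed from 3 dpf for 3 days, at a range of concentrations up to each compound's maximum tolerated concentration. Vehicle is 1% DMSO, and paracetamol 300 μM is the positive control. At 6 dpf, livers are imaged and scored as normal, reduced fluorescence, reduced size, enlarged or absent.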

Data set [9] in a line: Critical micelle concentration of the compound in 1X phosphate-buffered saline containing rhodamine 6G at 2.5 x 10^-6 M by spectrophotometry. The format is ADME. Conditions: buffer.
The species entered for data set [10] is Danio rerio. The experiment in a line: Hepatotoxicity in zebrafish larvae at 300 uM measured during 3 to 6 days of post-fertilization. The format is organism-based. Conditions: in vivo. In short, it runs like this: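 Larvae with DsRed-fluorescent livers were exposed from 3 to 6 dpf; vehicle was 1% DMSO. At 6 dpf, livers were photographed under a stereomicroscope and scored as normal, reduced fluorescence, reduced size, enlarged or absent. Paracetamol 300 μM served as the positive control.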

The test system of data set [11] is L6. The data set is described as follows: Cytotoxicity against rat L6 cells. The format is cell-based.

As a reminder, the IC50 is the midpoint of a concentration-inhibition curve. For `O=C(O[C@@H]1Cc2c(O)cc(O)cc2O[C@@H]1c1cc(O)c(O)c(O)c1)c1cc(O)c(O)c(O)c1` [EPIGALOCATECHIN GALLATE], the IC50 was found to be 0.03 µg/mL (≈ 0.0654 µM) in data set [1] and 0.2 µg/mL (≈ 0.436 µM) in data set [2].

Consider `CCCCCCCCCCCCCCCC#CC(=O)O`, for which the Activity entry in data set [3] was “Non-toxic”. Besides, the inhibition result in data set [4] was “Active”. For the same compound, the concentration for half-maximal inhibition (IC50) in [5] stood at 0.34 µg/mL (≈ 1.21 µM); in [6], 0.3 µg/mL (≈ 1.07 µM); in data set [1], 0.28 µg/mL (≈ 0.998 µM); in data set [2], 0.8 µg/mL (≈ 2.85 µM); in data set [7], 6 µg/mL (≈ 21.4 µM). For the same compound, the MTD in [8] is 1 µM. The compound further registered a CMC in data set [9] of 50 µg/mL.

Turning to `CC(=O)Nc1ccc(O)cc1` [ACETAMINOPHEN], the Activity result in [10] is listed as “Toxic”.

As for `CCCCCCCCCCCCCCCC(=O)O` [PALMITIC ACID], the concentration for half-maximal inhibition (IC50) in [5] was more than 25 µg/mL; in data set [6], more than 100 µg/mL; in data set [1] it was more than 100 µg/mL; in data set [2] it was more than 100 µg/mL. In data set [8], this compound had an MTD of 700 µM.

Compound `Oc1cc(Cl)ccc1Oc1ccc(Cl)cc1Cl` [TRICLOSAN] yielded an IC50 in data set [6] of 0.015 µg/mL (≈ 0.0518 µM).

For the compound `CCCCCCCCCCCC#CC(=O)O`, in data set [3], the Activity entry is recorded as “Non-toxic”. Moreover, the IC50 in data set [5] turned out to be 2.87 µg/mL (≈ 12.8 µM); in data set [6] it was 1.2 µg/mL (≈ 5.35 µM); in data set [1], 3.5 µg/mL (≈ 15.6 µM); in data set [2], 5.5 µg/mL (≈ 24.5 µM). The compound further registered an MTD in data set [8] of 1.2 µM.

`COc1cc([C@@H]2c3cc4c(cc3[C@H](O)[C@H]3COC(=O)[C@H]23)OCO4)cc(OC)c1OC` [PODOFILOX]: in data set [11], the IC50 is 0.02 µg/mL (≈ 0.0483 µM).
